Test results taken from ChEMBL document CHEMBL3997772, “Tyrosyl-DNA Phosphodiesterase 1 Inhibitors: Usnic Acid Enamines Enhance the Cytotoxic Effect of Camptothecin” (J Nat Prod, 2016).

Columns and labels:
[1] = target: T1, Tyrosyl-DNA phosphodiesterase 1 (Homo sapiens, UniProt Q9NUW8); test: Inhibition of recombinant TDP1 (unknown origin) using 5'-(5,6 FAM-aac gtc agg gtc ttc c-BHQ1)-3' as substrate measured at 1 min interval by fluorimetric method
In short: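 Recombinant TDP1 1.3 nM with 50 nM FAM/BHQ1 biosensor in 50 mM Tris-HCl pH 8.0, 50 mM NaCl, 7 mM β-mercaptoethanol, 26 °C. Fluorescence read each minute (Ex485/Em520). Slope over 0–7 min linear phase compared with DMSO control; IC50 from 11-point concentration-response curve.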

[2] = Cytotoxicity against human MCF7 cells over expressing TDP1 assessed as reduction in viable cells after 72 hrs by MTT assay; format: cell-based; conditions: MCF7 cells overexpressing TDP1
In short: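 MCF-7 cells (~2000/well) grown 24 h at 37 °C in IMDM, 5% CO2, then exposed to 0.1–100 μM compound for 72 h. Viable cells by MTT test; CC50 = concentration reducing cell number 50% vs untreated controls; average of three independent experiments.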

[3] = target: T1, Tyrosyl-DNA phosphodiesterase 1; test: Inhibition of TDP1 in human MCF7 cells assessed as potentiation of camptothecin-induced cytotoxicity by measuring fold reduction in camptothecin CC50 at 0.5 uM after 72 hrs by MTT assay relative to camptothecin alone; format: cell-based
In short: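 MCF-7 cells (~2000/well), pre-grown 24 h at 37 °C in IMDM, 5% CO2, treated with graded camptothecin plus 0.5 μM enamine for 72 h. Viability by MTT; camptothecin CC50 taken as 50% reduction in cell number vs untreated controls, compared with and without enamine.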

[4] = target: T1, Tyrosyl-DNA phosphodiesterase 1; test: Inhibition of recombinant TDP1 (unknown origin) assessed as reduction in BHQ1 excision from 3'-end of [32P]-labeled oligonucleotide substrate after 20 mins by polyacrilamide gel electrophoresis
[5] = Cytotoxicity against human A549 cells assessed as reduction in viable cells after 72 hrs by MTT assay; format: cell-based
In short: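 A-549 cells treated with compounds; after 72 h, viable cells measured by MTT colorimetric test. CC50 = concentration reducing cell number by 50% versus untreated controls.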

[6] = target: T1, Tyrosyl-DNA phosphodiesterase 1; test: Inhibition of TDP1 in human A549 cells assessed as potentiation of camptothecin-induced cytotoxicity by measuring fold reduction in camptothecin CC50 at 0.5 uM after 72 hrs by MTT assay relative to camptothecin alone; format: cell-based
In short: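 A-549 cells treated with graded camptothecin plus 0.5 μM enamine; viability by MTT after 72 h. Camptothecin CC50 compared with and without enamine.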

T1 sequence (Q9NUW8 whole entry): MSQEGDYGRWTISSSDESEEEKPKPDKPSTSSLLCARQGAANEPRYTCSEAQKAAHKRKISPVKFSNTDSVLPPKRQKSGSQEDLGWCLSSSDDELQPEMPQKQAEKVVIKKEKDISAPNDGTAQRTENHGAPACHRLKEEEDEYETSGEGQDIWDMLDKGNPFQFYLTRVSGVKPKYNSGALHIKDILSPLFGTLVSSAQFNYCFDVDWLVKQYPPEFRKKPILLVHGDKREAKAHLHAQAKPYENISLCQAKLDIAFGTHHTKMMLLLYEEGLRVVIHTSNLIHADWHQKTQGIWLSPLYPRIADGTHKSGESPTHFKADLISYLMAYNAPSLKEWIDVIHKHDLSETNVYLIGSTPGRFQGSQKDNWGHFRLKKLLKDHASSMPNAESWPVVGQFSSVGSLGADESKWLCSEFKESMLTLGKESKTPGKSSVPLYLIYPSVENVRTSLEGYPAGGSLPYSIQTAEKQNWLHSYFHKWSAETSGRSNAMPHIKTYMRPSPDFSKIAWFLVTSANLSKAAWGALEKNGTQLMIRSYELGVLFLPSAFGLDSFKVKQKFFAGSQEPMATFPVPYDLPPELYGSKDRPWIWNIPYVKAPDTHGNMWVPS

Compound	IC50 [1]	CC50 at 72 h [2]	fold change (FC) [3]	IC50 [4]	CC50 at 72 h [5]	fold change (FC) [6]
CC(=O)c1c(O)c(C)c(O)c2c1OC1=CC(=O)/C(=C(/C)Nc3ccccc3)C(=O)[C@]12C	1.92 µM	39 µM	1	–	–	–
CC(=O)c1c(O)c(C)c(O)c2c1OC1=CC(=O)/C(=C(/C)Nc3ccc(F)cc3)C(=O)[C@]12C	0.94 µM	> 50 µM	1.6	–	–	–
CC(=O)C1=C(O)C=C2Oc3c(C(C)=O)c(O)c(C)c(O)c3[C@]2(C)C1=O [(-)-USNIC ACID]	> 100 µM	–	–	–	–	–
CC(=O)c1c(O)c(C)c(O)c2c1OC1=CC(=O)/C(=C(/C)Nc3ccc(F)cc3)C(=O)[C@@]12C	1.54 µM	22.2 µM	2.1	–	–	–
CC(=O)c1c(O)c(C)c(O)c2c1OC1=CC(=O)/C(=C(/C)Nc3ccc(Br)cc3)C(=O)[C@@]12C	0.26 µM	39.3 µM	1.5	4.6 µM	–	–
CC(=O)c1c(O)c(C)c(O)c2c1OC1=CC(=O)/C(=C(/C)NCCCN3CCOCC3)C(=O)C12C (stereo not given)	> 100 µM	24 µM	–	–	–	–
CC(=O)c1c(O)c(C)c(O)c2c1OC1=CC(=O)/C(=C(/C)Nc3cccc(Br)c3)C(=O)C12C (stereo not given)	0.75 µM	18.1 µM	12.5	–	> 100 µM	1.2
CC(=O)C1=C(O)C=C2Oc3c(C(C)=O)c(O)c(C)c(O)c3[C@@]2(C)C1=O [(+)-USNIC ACID]	> 100 µM	52.3 µM	–	–	–	–
CC(=O)c1c(O)c(C)c(O)c2c1OC1=CC(=O)/C(=C(/C)NCCCc3cc(C(C)(C)C)c(O)c(C(C)(C)C)c3)C(=O)C12C (stereo not given)	0.16 µM	> 50 µM	10.5	–	> 100 µM	3.5
CC(=O)c1c(O)c(C)c(O)c2c1OC1=CC(=O)/C(=C(/C)NCCN(C)C)C(=O)C12C (stereo not given)	> 100 µM	33 µM	–	–	–	–
CC(=O)c1c(O)c(C)c(O)c2c1OC1=CC(=O)/C(=C(/C)Nc3cccc(F)c3)C(=O)C12C (stereo not given)	1.39 µM	35 µM	12.8	–	> 100 µM	1.6
CC(=O)c1c(O)c(C)c(O)c2c1OC1=CC(=O)/C(=C(/C)Nc3ccc(Cl)cc3)C(=O)[C@]12C	1.62 µM	16 µM	0.35	–	–	–
CC(=O)c1c(O)c(C)c(O)c2c1OC1=CC(=O)/C(=C(/C)NCCc3ccc(O)cc3)C(=O)[C@@]12C	0.79 µM	21.5 µM	12.8	–	70 µM	1.3
CC(=O)c1c(O)c(C)c(O)c2c1OC1=CC(=O)/C(=C(/C)NCCc3cc(C(C)(C)C)c(O)c(C(C)(C)C)c3)C(=O)C12C (stereo not given)	0.19 µM	> 50 µM	1.7	–	–	–
CC(=O)c1c(O)c(C)c(O)c2c1OC1=CC(=O)/C(=C(/C)Nc3ccccc3)C(=O)[C@@]12C	1.53 µM	> 50 µM	1.2	–	–	–
CC(=O)c1c(O)c(C)c(O)c2c1OC1=CC(=O)/C(=C(/C)Nc3ccc(Cl)cc3)C(=O)[C@@]12C	1.81 µM	> 50 µM	0.51	–	–	–
CC(=O)c1c(O)c(C)c(O)c2c1OC1=CC(=O)/C(=C(/C)Nc3ccc(Br)cc3)C(=O)[C@]12C	0.57 µM	10.6 µM	0.92	–	–	–
